In ChEMBL document CHEMBL1671716, “Antimicrobial susceptibility patterns for recent clinical isolates of anaerobic bacteria in South Korea” (2010):
Converted amounts (≈) assume the structure as drawn.

How the values were obtained:
Actinomyces israelii [1] = assay: Antimicrobial activity against Actinomyces israelii assessed as percent susceptible isolates after 48 hrs by agar dilution method; type: functional
Prevotella intermedia = assay: Antimicrobial activity against Prevotella intermedia after 48 hrs by agar dilution method; type: functional
Procedure, shortened: (§1)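 CLSI agar dilution (M11-A7); inoculum 10^5 CFU applied by replicator; plates incubated anaerobically 48 h at 37°C. For piperacillin-tazobactam, tazobactam held constant at 4 μg/ml.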

Bacteroides fragilis [2] = assay: Antimicrobial activity against Bacteroides fragilis assessed as percent resistant isolates after 48 hrs by agar dilution method; type: functional
Procedure, shortened: (§2)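 CLSI agar dilution on recent Korean clinical anaerobe isolates. Inoculum 10^5 CFU per spot by replicator. Plates incubated in an anaerobic chamber at 37°C for 48 h. For piperacillin plus tazobactam, tazobactam was held constant at 4 μg/ml. Resistance and susceptibility rates derived from MICs.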

Bacteroides ovatus [3] = assay: Antimicrobial activity against Bacteroides ovatus assessed as percent resistant isolates after 48 hrs by agar dilution method; type: functional; procedure, shortened: as §2
Phocaeicola vulgatus [4] = assay: Antimicrobial activity against Bacteroides vulgatus assessed as percent susceptible isolates after 48 hrs by agar dilution method; type: functional
Schaalia meyeri [5] = assay: Antimicrobial activity against Actinomyces meyeri assessed as percent susceptible isolates after 48 hrs by agar dilution method; type: functional
Schaalia meyeri [6] = assay: Antimicrobial activity against Actinomyces meyeri after 48 hrs by agar dilution method; type: functional
Procedure, shortened: (§3)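 MICs on clinical anaerobe isolates by the CLSI agar dilution method. Inoculum of 10^5 CFU applied with a Steers replicator. Plates incubated 48 h at 37°C in an anaerobic chamber.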

[7] = system: Bacteroides thetaiotaomicron; assay: Antimicrobial activity against Bacteroides thetaiotaomicron assessed as percent susceptible isolates after 48 hrs by agar dilution method; type: functional
Parvimonas micra = assay: Antimicrobial activity against Peptostreptococcus micros after 48 hrs by agar dilution method; type: functional; procedure, shortened: as §1
Bacteroides fragilis [8] = assay: Antimicrobial activity against Bacteroides fragilis assessed as percent susceptible isolates after 48 hrs by agar dilution method; type: functional
[9] = system: Parabacteroides distasonis; assay: Antimicrobial activity against Bacteroides distasonis assessed as percent resistant isolates after 48 hrs by agar dilution method; type: functional; procedure, shortened: as §2
Actinomyces israelii [10] = assay: Antimicrobial activity against Actinomyces israelii after 48 hrs by agar dilution method; type: functional; procedure, shortened: as §3
Hoylesella oralis [11] = assay: Antimicrobial activity against Prevotella oralis assessed as percent susceptible isolates after 48 hrs by agar dilution method; type: functional
Procedure, shortened: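 CLSI agar dilution MIC testing of clinical isolates. 10^5 CFU spotted by replicator, plates incubated 48 h at 37°C in an anaerobic chamber. Susceptibility rates derived from the MICs.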

Prevotella buccae [12] = assay: Antimicrobial activity against Prevotella buccae assessed as percent susceptible isolates after 48 hrs by agar dilution method; type: functional, Segatella buccae; procedure, shortened: as §1
Actinomyces naeslundii [13] = assay: Antimicrobial activity against Actinomyces naeslundii after 48 hrs by agar dilution method; type: functional; procedure, shortened: as §3
Finegoldia magna = assay: Antimicrobial activity against Finegoldia magna assessed as percent susceptible isolates after 48 hrs by agar dilution method; type: functional; procedure, shortened: as §1
Bacteroides ovatus [14] = assay: Antimicrobial activity against Bacteroides ovatus assessed as percent susceptible isolates after 48 hrs by agar dilution method; type: functional
Phocaeicola vulgatus [15] = assay: Antimicrobial activity against Bacteroides vulgatus assessed as percent resistant isolates after 48 hrs by agar dilution method; type: functional; procedure, shortened: as §2
Actinomyces naeslundii [16] = assay: Antimicrobial activity against Actinomyces naeslundii assessed as percent resistant isolates after 48 hrs by agar dilution method; type: functional; procedure, shortened: as §2
Bifidobacterium sp. = assay: Antimicrobial activity against Bifidobacterium sp. assessed as percent susceptible isolates after 48 hrs by agar dilution method; type: functional; procedure, shortened: as §1
Hoylesella oralis [17] = assay: Antimicrobial activity against Prevotella oralis after 48 hrs by agar dilution method; type: functional; procedure, shortened: as §1
[18] = system: Parabacteroides distasonis; assay: Antimicrobial activity against Bacteroides distasonis after 48 hrs by agar dilution method; type: functional; procedure, shortened: as §3
[19] = system: Peptostreptococcus anaerobius; assay: Antimicrobial activity against Peptostreptococcus anaerobius assessed as percent susceptible isolates after 48 hrs by agar dilution method; type: functional; procedure, shortened: as §2
Bacteroides fragilis [20] = assay: Antimicrobial activity against Bacteroides fragilis after 48 hrs by agar dilution method; type: functional; procedure, shortened: as §3
[21] = system: Porphyromonas asaccharolytica; assay: Antimicrobial activity against Porphyromonas asaccharolytica after 48 hrs by agar dilution method; type: functional; procedure, shortened: as §1
Fusobacterium mortiferum = assay: Antimicrobial activity against Fusobacterium mortiferum after 48 hrs by agar dilution method; type: functional; procedure, shortened: as §1
Prevotella bivia = assay: Antimicrobial activity against Prevotella bivia after 48 hrs by agar dilution method; type: functional; procedure, shortened: as §1
Prevotella buccae [22] = assay: Antimicrobial activity against Prevotella buccae after 48 hrs by agar dilution method; type: functional; settings: Segatella buccae; procedure, shortened: as §1
Fusobacterium nucleatum = assay: Antimicrobial activity against Fusobacterium nucleatum after 48 hrs by agar dilution method; type: functional; procedure, shortened: as §1

For `COc1c(N2C[C@@H]3CCCN[C@@H]3C2)c(F)cc2c(=O)c(C(=O)O)cn(C3CC3)c12` [MOXIFLOXACIN], the Activity (Actinomyces israelii [1]) was 92%, the MIC (Prevotella intermedia) was 0.5 µg/mL (≈ 1.25 µM) and the MIC50 (Prevotella intermedia) was 0.5 µg/mL (≈ 1.25 µM). The MIC90 (Prevotella intermedia) was 0.5 µg/mL (≈ 1.25 µM), the Activity (Bacteroides fragilis [2]) was 11% and the Activity (Bacteroides ovatus [3]) was 18%. For the same compound, the Activity (Phocaeicola vulgatus [4]) was 72%, the Activity (Schaalia meyeri [5]) was 92% and the MIC50 (Schaalia meyeri [6]) was 1 µg/mL (≈ 2.49 µM). The MIC90 (Schaalia meyeri [6]) was 2 µg/mL (≈ 4.98 µM), the Activity [7] was 72% and the MIC50 (Parvimonas micra) was 0.125 µg/mL (≈ 0.311 µM). The MIC90 (Parvimonas micra) was 0.25 µg/mL (≈ 0.623 µM), the Activity (Bacteroides fragilis [8]) was 84% and the Activity [9] was 18%. It also gave an MIC50 (Actinomyces israelii [10]) of 1 µg/mL (≈ 2.49 µM), an MIC90 (Actinomyces israelii [10]) of 2 µg/mL (≈ 4.98 µM) and an Activity (Hoylesella oralis [11]) of 56%. It also gave an Activity (Prevotella buccae [12]) of 56%, an MIC50 (Actinomyces naeslundii [13]) of 1 µg/mL (≈ 2.49 µM) and an MIC90 (Actinomyces naeslundii [13]) of 2 µg/mL (≈ 4.98 µM). For the same compound, the Activity (Finegoldia magna) was 60%, the Activity (Bacteroides ovatus [14]) was 72% and the Activity (Phocaeicola vulgatus [15]) was 18%. It also gave an Activity (Actinomyces naeslundii [16]) of 0%, an Activity (Bifidobacterium sp.) of 92% and an MIC50 (Hoylesella oralis [17]) of 2 µg/mL (≈ 4.98 µM). It also gave an MIC90 (Hoylesella oralis [17]) of 8 µg/mL (≈ 19.9 µM), an MIC50 [18] of 2 µg/mL (≈ 4.98 µM) and an MIC90 [18] of 16 µg/mL (≈ 39.9 µM). It also gave an Activity [19] of 92%.
With `CCC[C@@H]1C[C@@H](C(=O)N[C@@H]([C@H]2O[C@H](SC)[C@H](O)[C@@H](O)[C@H]2O)[C@H](C)Cl)N(C)C1` [CLINDAMYCIN] the Activity (Actinomyces israelii [1]) was 85%, the MIC50 (Prevotella intermedia) was no more than 0.06 µg/mL and the MIC90 (Prevotella intermedia) was no more than 0.06 µg/mL. The Activity (Bacteroides fragilis [2]) was 33%, the Activity (Bacteroides ovatus [3]) was 68% and the Activity (Phocaeicola vulgatus [4]) was 16%. The Activity (Schaalia meyeri [5]) was 85%, the MIC (Schaalia meyeri [6]) was 0.06 µg/mL (≈ 0.141 µM) and the MIC50 (Schaalia meyeri [6]) was 0.06 µg/mL (≈ 0.141 µM). It also gave an MIC90 (Schaalia meyeri [6]) greater than 128 µg/mL, an MIC50 (Bacteroides fragilis [20]) of 0.5 µg/mL (≈ 1.18 µM) and an MIC90 (Bacteroides fragilis [20]) greater than 128 µg/mL. The Activity [7] was 16%, the MIC50 (Parvimonas micra) was 0.125 µg/mL (≈ 0.294 µM) and the MIC90 (Parvimonas micra) was 64 µg/mL (≈ 151 µM). It also gave an Activity (Bacteroides fragilis [8]) of 67%, an MIC [21] of 0.06 µg/mL (≈ 0.141 µM) and an Activity [9] of 68%. It also gave an MIC (Actinomyces israelii [10]) of 0.06 µg/mL (≈ 0.141 µM), an MIC50 (Actinomyces israelii [10]) of 0.06 µg/mL (≈ 0.141 µM) and an MIC90 (Actinomyces israelii [10]) greater than 128 µg/mL. It also gave an Activity (Hoylesella oralis [11]) of 50%, an Activity (Prevotella buccae [12]) of 50% and an MIC (Actinomyces naeslundii [13]) of 0.06 µg/mL (≈ 0.141 µM). For the same compound, the MIC50 (Actinomyces naeslundii [13]) was 0.06 µg/mL (≈ 0.141 µM), the MIC90 (Actinomyces naeslundii [13]) was greater than 128 µg/mL and the Activity (Finegoldia magna) was 73%. For the same compound, the Activity (Bacteroides ovatus [14]) was 16%, the Activity (Phocaeicola vulgatus [15]) was 68% and the Activity (Actinomyces naeslundii [16]) was 15%. It also gave an Activity (Bifidobacterium sp.) of 85%, an MIC50 (Hoylesella oralis [17]) of no more than 0.06 µg/mL and an MIC90 (Hoylesella oralis [17]) of 128 µg/mL (≈ 301 µM). For the same compound, the MIC (Fusobacterium mortiferum) was 0.06 µg/mL (≈ 0.141 µM), the MIC50 [18] was greater than 128 µg/mL and the MIC90 [18] was greater than 128 µg/mL. For the same compound, the MIC50 (Prevotella bivia) was no more than 0.06 µg/mL, the MIC90 (Prevotella bivia) was 128 µg/mL (≈ 301 µM) and the Activity [19] was 77%. For the same compound, the MIC50 (Prevotella buccae [22]) was no more than 0.06 µg/mL and the MIC90 (Prevotella buccae [22]) was 128 µg/mL (≈ 301 µM).
With `Cc1ncc([N+](=O)[O-])n1CCO` [METRONIDAZOLE] the Activity (Actinomyces israelii [1]) was 46%, the MIC (Prevotella intermedia) was 0.5 µg/mL (≈ 2.92 µM) and the MIC50 (Prevotella intermedia) was 0.5 µg/mL (≈ 2.92 µM). The MIC90 (Prevotella intermedia) was 2 µg/mL (≈ 11.7 µM), the Activity (Bacteroides fragilis [2]) was 0% and the Activity (Bacteroides ovatus [3]) was 0%. For the same compound, the Activity (Phocaeicola vulgatus [4]) was 100%, the Activity (Schaalia meyeri [5]) was 46% and the MIC50 (Schaalia meyeri [6]) was 16 µg/mL (≈ 93.5 µM). The MIC90 (Schaalia meyeri [6]) was greater than 128 µg/mL, the MIC50 (Bacteroides fragilis [20]) was 2 µg/mL (≈ 11.7 µM) and the MIC90 (Bacteroides fragilis [20]) was 2 µg/mL (≈ 11.7 µM). The Activity [7] was 100%, the MIC50 (Parvimonas micra) was 0.5 µg/mL (≈ 2.92 µM) and the MIC90 (Parvimonas micra) was 1 µg/mL (≈ 5.84 µM). The Activity (Bacteroides fragilis [8]) was 100%, the MIC [21] was 0.13 µg/mL (≈ 0.76 µM) and the Activity [9] was 0%. It also gave an MIC50 (Actinomyces israelii [10]) of 16 µg/mL (≈ 93.5 µM), an MIC90 (Actinomyces israelii [10]) greater than 128 µg/mL and an Activity (Hoylesella oralis [11]) of 100%. The Activity (Prevotella buccae [12]) was 100%, the MIC50 (Actinomyces naeslundii [13]) was 16 µg/mL (≈ 93.5 µM) and the MIC90 (Actinomyces naeslundii [13]) was greater than 128 µg/mL. For the same compound, the Activity (Finegoldia magna) was 100%, the Activity (Bacteroides ovatus [14]) was 100% and the Activity (Phocaeicola vulgatus [15]) was 0%. The Activity (Bifidobacterium sp.) was 46%, the MIC50 (Hoylesella oralis [17]) was 4 µg/mL (≈ 23.4 µM) and the MIC90 (Hoylesella oralis [17]) was 8 µg/mL (≈ 46.7 µM). The MIC (Fusobacterium mortiferum) was 0.13 µg/mL (≈ 0.76 µM), the MIC50 [18] was 2 µg/mL (≈ 11.7 µM) and the MIC90 [18] was 2 µg/mL (≈ 11.7 µM). For the same compound, the MIC50 (Prevotella bivia) was 4 µg/mL (≈ 23.4 µM), the MIC90 (Prevotella bivia) was 8 µg/mL (≈ 46.7 µM) and the Activity [19] was 100%. For the same compound, the MIC50 (Prevotella buccae [22]) was 4 µg/mL (≈ 23.4 µM), the MIC90 (Prevotella buccae [22]) was 8 µg/mL (≈ 46.7 µM) and the MIC (Fusobacterium nucleatum) was 0.13 µg/mL (≈ 0.76 µM).
